The source made the active and inactive calls. The calls are words filed in the database; no cut-off is given here.
How the values were obtained:
[1] = test system: Leishmania donovani; test: Antileishmanial activity against log phase of Leishmania donovani MHOM/IN/80/Dd8 promastigotes assessed as reduction in cell viability at 50 uM incubated for 72 hrs by MTT assay; type: functional
In short: (§1)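 Log-phase luciferase-transfected L. donovani Dd8 promastigotes (M199 + 10% FBS, 24 °C) treated with compounds at 25 and 50 µM in DMSO, with 0.1% DMSO vehicle control. After 72 h, MTT added 4 h. Formazan dissolved in DMSO, read at 570 nm. Percent inhibition reported as mean ± SD of at least three independent experiments in replicate.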

[2] = test system: Leishmania donovani; test: Antileishmanial activity against log phase of Leishmania donovani MHOM/IN/80/Dd8 promastigotes assessed as reduction in cell viability at 25 uM incubated for 72 hrs by MTT assay; type: functional; in short: as §1
[3] = test system: Leishmania donovani; test: Antileishmanial activity against amastigote stage of Leishmania donovani MHOM/IN/80/Dd8 harboring luciferase gene infected in mouse J774 cells assessed as parasite growth inhibition at 50 uM incubated for 72 hrs by Steady-Glo reagent based luciferase assay; type: functional; conditions: for inhibition at 50 µM: MHOM/IN/80/Dd8, J774
In short: (§2)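 J774 murine macrophages, 4 × 10⁴ cells/well in RPMI with 10% FBS for 24 h, are infected for 24 h at 37 °C, 5% CO₂ with stationary-phase luciferase-transfected L. donovani Dd8 promastigotes at a 1:8 macrophage:parasite ratio. Compounds are dissolved in DMSO. Luminescence is read after Steady-Glo is added in PBS. IC₅₀ is taken from a four-parameter Hill nonlinear regression. Miltefosine is the reference.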

[4] = test system: Leishmania donovani; test: Antileishmanial activity against amastigote stage of Leishmania donovani MHOM/IN/80/Dd8 harboring luciferase gene infected in mouse J774 cells assessed as parasite growth inhibition at 25 uM incubated for 72 hrs by Steady-Glo reagent based luciferase assay; type: functional; conditions: for inhibition at 25 µM: MHOM/IN/80/Dd8, J774; in short: as §2
[5] = test system: Leishmania donovani; test: Antileishmanial activity against amastigote stage of Leishmania donovani MHOM/IN/80/Dd8 harboring luciferase gene infected in mouse J774 cells assessed as parasite growth inhibition incubated for 72 hrs by Steady-Glo reagent based luciferase assay; type: functional, organism-based; conditions: MHOM/IN/80/Dd8, J774, 72 h; in short: as §2
[6] = test system: Leishmania donovani; test: Antileishmanial activity against Leishmania donovani promastigotes assessed as parasite growth inhibition incubated for 72 hrs by Alamar Blue assay; type: functional, organism-based
[7] = test system: Leishmania donovani; test: Antileishmanial activity against Leishmania donovani MHOM/IN/80/Dd8 infected in BALB/c mouse assessed as reduction in organ intracellular amastigote burden at 25 mg/kg, po for 5 days and measured at 1 week post-treatment by Giemsa staining based assay relative to control; type: functional; conditions: MHOM/IN/80/Dd8, po, 288 h, time 12 day
In short: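 Female BALB/c mice (20–25 g), 5/group, infected iv with 2 × 10^7 stationary-phase L. donovani promastigotes. Reference drug given orally at 25 mg/kg daily for 5 consecutive days. Sacrificed day 7 post-treatment. Liver and spleen impression smears fixed in methanol, stained with 30% Giemsa for 2 h. Amastigotes/1000 nucleated cells counted and expressed as LDU.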

[8] = test system: Splenocyte; test: Immunomodulatory activity in BALB/c mouse infected with Leishmania donovani amastigotes assessed as increase in IFN-gamma level in splenocytes supernatants at 25 mg/kg, po for 5 days; type: functional, organism-based; conditions: time 5.0 day
[9] = test system: Splenocyte; test: Immunomodulatory activity in BALB/c mouse infected with Leishmania donovani amastigotes assessed as increase in IL-12 level in splenocytes supernatants at 25 mg/kg, po for 5 days; type: functional, organism-based; conditions: time 5.0 day
[10] = test system: Splenocyte; test: Immunomodulatory activity in BALB/c mouse infected with Leishmania donovani amastigotes assessed as decrease in IL-10 level in splenocytes supernatants at 25 mg/kg, po for 5 days; type: functional, organism-based; conditions: time 5.0 day
[11] = test system: Splenocyte; test: Immunomodulatory activity in BALB/c mouse infected with Leishmania donovani amastigotes assessed as decrease in TGF-beta level in splenocytes supernatants at 25 mg/kg, po for 5 days; type: functional, organism-based; conditions: time 5.0 day
[12] = test system: Leishmania donovani; test: Induction of mitochondrial membrane potential dysfunction in Leishmania donovani MHOM/IN/80/Dd8 promastigotes assessed as cells with mitochondrial depolarization at 50 uM incubated for 72 hrs by JC1 staining based flow cytometry (reference value: 3.63%); type: functional
[13] = Cytotoxicity against mouse J774 cells assessed as reduction in cell viability incubated for 72 hrs by MTT assay; type: cell-based
In short: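 J774 macrophages seeded at 1 × 10^5 cells/well overnight, then exposed to graded concentrations (7.81–500 µM) for 72 h at 37 °C, 5% CO2. MTT (5 mg/mL) added for 2 h, formazan solubilized in DMSO and read at 570 nm. CC50 taken as 50% viability loss relative to untreated cells.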

[14] = test system: Leishmania donovani; test: Antileishmanial activity against log phase of Leishmania donovani MHOM/IN/80/Dd8 promastigotes assessed as reduction in cell viability by MTT assay; type: functional, organism-based; conditions: time 12-72 hrs, TDE = time-dependent effect
[15] = test system: Leishmania donovani; test: Antileishmanial activity against Leishmania donovani MHOM/IN/80/Dd8 infected in BALB/c mouse assessed as reduction in intracellular amastigote burden in spleen at 50 mg/kg, ip for 5 days and measured at 1 week post-treatment by Giemsa staining based assay relative to control; type: functional; conditions: time 12.0 day
In short: (§3)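 Female BALB/c mice (20–25 g), 5/group, infected iv with 2 × 10^7 stationary-phase L. donovani promastigotes. Infection confirmed at 2 wk, then 50 mg/kg ip daily for 5 consecutive days. Vehicle was 5% DMSO. Sacrificed day 7 post-treatment. Giemsa-stained liver/spleen impression smears counted as amastigotes/1000 nucleated cells, expressed as LDU (amastigotes per nucleated cell × organ weight in mg), compared with untreated infected controls.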

[16] = test system: Leishmania donovani; test: Antileishmanial activity against Leishmania donovani MHOM/IN/80/Dd8 infected in BALB/c mouse assessed as reduction in intracellular amastigote burden in liver at 50 mg/kg, ip for 5 days and measured at 1 week post-treatment by Giemsa staining based assay relative to control; type: functional; conditions: time 12.0 day; in short: as §3
[17] = test system: Leishmania donovani; test: Antileishmanial activity against amastigote stage of Leishmania donovani MHOM/IN/80/Dd8 harboring luciferase gene infected in mouse J774 cells assessed as parasite killing incubated for 72 hrs by Steady-Glo reagent based luciferase assay; type: functional, organism-based; conditions: dose 3.12-50 µM; in short: as §2
[18] = test system: Leishmania donovani; test: Antileishmanial activity against amastigote stage of Leishmania donovani MHOM/IN/80/Dd8 harboring luciferase gene infected in mouse J774 cells assessed as parasite growth inhibition by Giemsa staining based analysis; type: functional, organism-based; conditions: time 12-72 hrs, TDE = time-dependent effect
In short: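 J774 macrophages are infected for 24 h with stationary-phase luciferase-transfected Dd8 promastigotes at a 1:8 ratio in chamber slides. After compound treatment, cells are fixed and Giemsa-stained, and intracellular amastigotes are counted by microscopy.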

[19] = test system: Leishmania donovani; test: Antileishmanial activity against amastigote stage of Leishmania donovani MHOM/IN/80/Dd8 harboring luciferase gene infected in mouse J774 cells assessed as parasite killing at 50 to 100 uM incubated for 72 hrs by Steady-Glo reagent based luciferase assay; type: functional; conditions: dose 50-100 µM; in short: as §2
[20] = test system: Leishmania; test: Antileishmanial activity against Leishmania; type: functional, organism-based
In short: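 Antiamastigote assay: J774 murine macrophages in RPMI + 10% FBS, infected 24 h at 37 °C, 5% CO2 with stationary-phase luciferase-transfected L. donovani Dd8 promastigotes (1:8 macrophage:parasite). Infectivity confirmed by Giemsa staining on parallel slides. Compounds then added and incubated 72 h. Read-out by luciferase luminescence. IC50 from four-parameter Hill nonlinear regression of the dose-response.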

Structure (SMILES)	inhibition at 50 µM [1] [%]	inhibition at 25 µM [2] [%]	inhibition at 50 µM [3] [%]	inhibition at 25 µM [4] [%]	also measured
N#Cc1c(N2CCN(c3ccccc3Cl)CC2)cc(-c2ccccc2)oc1=O	72.9	46.9	73.7	49.2	–
N#Cc1c(N2CCN(c3ccccc3Cl)CC2)cc(-c2ccc(Cl)cc2)oc1=O	58.3	55.2	71	73.1	–
N#Cc1c(N2CCN(c3ccccc3O)CC2)cc(-c2cccs2)c2c1CSC2	4.8	–	79.3	60.1	inhibition [2]: inactive
Cc1ccc(-c2cc(N3CCN(c4ccccc4O)CC3)c(C#N)c(=O)o2)cc1	72.8	54.7	83.2	77.3	IC50 [5]: 13 µM
N#Cc1c(N2CCN(c3ccccc3Cl)CC2)cc(-c2ccc(Br)cc2)oc1=O	66.5	57.9	68.5	60.5	–
N#Cc1c(N2CCN(c3ccccc3O)CC2)cc(-c2ccc(Br)cc2)oc1=O	–	–	35.1	14.5	inhibition [1]: inactive; inhibition [2]: inactive
COc1ccccc1N1CCN(c2cc(-c3ccc(Br)cc3)oc(=O)c2C#N)CC1	61.2	56.6	58.3	43.3	–
COc1ccc(-c2cc(N3CCN(c4ccccc4O)CC3)c(C#N)c(=O)o2)cc1	86.3	78.3	84.4	51.8	IC50 [5]: 13 µM
c1ccc2[nH]c(-c3ccc(N4CCN(c5ccc(-c6nc7ccccc7[nH]6)cc5)CC4)cc3)nc2c1	–	–	–	–	IC50 [6]: 410 nM
N#Cc1c(N2CCN(c3ccccc3O)CC2)cc(-c2ccc(Br)s2)oc1=O	88.1	52.1	85.1	74.8	IC50 [5]: 13 µM
CCCCCCCCCCCCCCCCOP(=O)([O-])OCC[N+](C)(C)C [MILTEFOSINE]	99.7	99.4	95.3	91.2	IC50 [5]: 12.8 µM; inhibition in vivo at 25 mg/kg [7]: > 97%; Activity [8]: Active; Activity [9]: Active; Activity [10]: Active; Activity [11]: Active
N#Cc1c(N2CCN(c3ccccc3O)CC2)cc(-c2ccc(Br)cc2)c2c1CCSC2	33.3	–	83.3	71	inhibition [2]: inactive
COc1ccc(-c2cc(N3CCN(c4ccccc4Cl)CC3)c(C#N)c(=O)o2)cc1	69.2	60.3	62.5	51	–
N#Cc1c(N2CCN(c3cccc(Cl)c3)CC2)cc(-c2ccccc2)oc1=O	57.3	44	72.1	47.4	–
N#Cc1c(N2CCN(c3ccccc3O)CC2)cc(-c2cccc3ccccc23)oc1=O	78.6	77.3	80.8	71.4	IC50 [5]: 13 µM
N#Cc1c(N2CCN(c3ccccc3O)CC2)cc(-c2cccs2)c2c1CCSC2	–	–	72.6	65	inhibition [1]: inactive; inhibition [2]: inactive
N#Cc1c(N2CCN(c3ccccc3O)CC2)cc(-c2ccccc2)c2c1CSC2	87.8	82.1	–	–	inhibition [3]: inactive; inhibition [4]: inactive
N#CC(C#N)=NNc1cccc(Cl)c1 [CARBONYL CYANIDE M-CHLOROPHENYLHYDRAZONE]	–	–	–	–	Activity [12]: 95.6%
COc1ccccc1N1CCN(c2cc(-c3cccs3)oc(=O)c2C#N)CC1	62.2	48.1	71.2	52.2	–
N#Cc1c2c(c3c(c1N1CCN(c4ccccc4O)CC1)Cc1ccccc1-3)CSC2	–	–	57.3	45.5	inhibition [1]: inactive; inhibition [2]: inactive
N#Cc1c(N2CCN(c3ccccc3O)CC2)c2c(oc1=O)-c1ccccc1CC2	81.3	35.9	64.8	37.8	–
N#Cc1c(N2CCN(c3ccccc3O)CC2)cc(-c2ccc(Cl)cc2)oc1=O	25	–	–	–	inhibition [2]: inactive; inhibition [3]: inactive; inhibition [4]: inactive
N#Cc1c(N2CCN(c3ccccc3O)CC2)cc(-c2cccs2)oc1=O	90.2	81.3	89.3	84.7	CC50 at 72 h [13]: 311 µM; Activity [14]: Tde; Activity [15]: Active; Activity [16]: Active; Activity [17]: Dose-Dependent Effect; Activity [18]: Tde; Activity [19]: >89%; IC50 [5]: 15.3 µM
CCn1nc2cc(N/C(C)=C3/C(=O)C=C(C)OC3=O)ccc2c1Cl	–	–	–	–	IC50 [20]: 2480 nM
N#Cc1c(N2CCN(c3ccccc3O)CC2)c2c(oc1=O)-c1ccccc1C2	82.2	14.2	60	37.8	–

— ChEMBL document CHEMBL4837217, “Design, synthesis, in vitro and in vivo biological evaluation of pyranone-piperazine analogs as potent antileishmanial agents” (Eur J Med Chem, 2021)
